Measurements taken from ChEMBL document CHEMBL2034912, “Synthesis of 4-methylcoumarin derivatives containing 4,5-dihydropyrazole moiety to scavenge radicals and to protect DNA” (Eur J Med Chem, 2012).
Activity calls are given as the source filed them.

Assays:
Format in all cases: functional
[1] = Antioxidant activity against AAPH-induced DNA oxidation assessed as decrease in thiobarbituric acid reactive substances at 80 to 200 uM measured every 120 mins by spectrophotometry
Outline: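 DNA (final 2.0 mg/mL) and AAPH (final 4.0 mM) in phosphate buffer with 10.0 mM EDTA; test compounds added in DMSO across various concentrations; 2.0 mL aliquots incubated at 37 °C. Three tubes withdrawn every 120 min, cooled, treated with TBA and 3.0% trichloroacetic acid, then boiled 15 min; TBARS absorbance read. Inhibition period (t_inh) fitted linearly against concentration.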

[2] = Antioxidant activity assessed as ABTS radical scavenging activity at 40 uM
Outline: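 ABTS (4.0 mM) oxidized with 1.41 mM K₂S₂O₈ for 16 h to form the radical cation, then diluted with ethanol to absorbance about 0.70. Compound added at 0.04 mM, and absorbance decay at 734 nm followed over time. Number of radicals trapped (n) is the depleted ABTS radical concentration divided by antioxidant concentration.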

[3] = system: Radical scavenging activity; experiment: Antioxidant activity assessed as DPPH radical scavenging activity at 40 uM
Outline: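 DPPH dissolved in ethanol to absorbance about 1.00 at 517 nm (ε […] M⁻¹ cm⁻¹). Compound added as an ethanol solution at a single final concentration, and the decay of DPPH absorbance recorded.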

Measured: Activity

O=c1ccc2cc3ccoc3c(O)c2o1
active: all assays above

Cc1cc(=O)oc2c(C3=NNC(c4cccc([N+](=O)[O-])c4)C3)c(O)ccc12 (centres undefined)
active: all assays above

CC(=O)N1N=C(c2c(O)ccc3c(C)cc(=O)oc23)CC1c1ccc(O)cc1O (centres undefined)
active: all assays above

CC(=O)N1N=C(c2c(O)ccc3c(C)cc(=O)oc23)CC1c1ccccc1O (centres undefined)
active: all assays above

CC(=O)N1N=C(c2c(O)ccc3c(C)cc(=O)oc23)CC1c1ccc(O)c(O)c1 (centres undefined)
active: all assays above

COc1cc(C2CC(c3c(O)ccc4c(C)cc(=O)oc34)=NN2)ccc1O (centres undefined)
active: all assays above

COc1cc(C2CC(c3c(O)ccc4c(C)cc(=O)oc34)=NN2C(C)=O)ccc1O (centres undefined)
active: all assays above

CC(=O)N1N=C(c2c(O)ccc3c(C)cc(=O)oc23)CC1c1cccc([N+](=O)[O-])c1 (centres undefined)
active: all assays above
